Reference: ChEMBL document CHEMBL1145212, “Fluorinated diaryl sulfides as serotonin transporter ligands: synthesis, structure-activity relationship study, and in vivo evaluation of fluorine-18-labeled compounds as PET imaging agents” (J Med Chem, 2005)

What was measured:
Rattus norvegicus [1] = species: Rattus norvegicus; test: Regional uptake of [18F]AFA in cerebellum of rat pretreated with compound GBR-12935; n=3; type: functional, organism-based; conditions: tested as the 18F-labelled form
Summary of the method: (§1)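 Male Sprague-Dawley rats, three per group, received blocker (2 mg/kg iv in saline) or saline only (controls) 10–15 min before about 20 µCi of tail-vein F-18 radioligand. Killed 60 min after tracer. Blood and brain regions weighed and gamma-counted. %ID/g was decay- and tail-corrected; mean ± SD.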

Rattus norvegicus [2] = species: Rattus norvegicus; test: Regional uptake of [18F]AFA in cerebellum of rat pretreated with compound 7e; n=3; type: functional, organism-based; conditions: tested as the 18F-labelled form
Rattus norvegicus [3] = species: Rattus norvegicus; test: Regional uptake of [18F]AFA in thalamus of rat pretreated with compound 7e; n=3; type: functional, organism-based; conditions: tested as the 18F-labelled form
Rattus norvegicus [4] = species: Rattus norvegicus; test: Regional uptake of [18F]-AFA in striatum of rat pretreated with compound 7e; n=3; type: functional, organism-based; conditions: tested as the 18F-labelled form
Rattus norvegicus [5] = species: Rattus norvegicus; test: Regional uptake of [18F]AFA in cerebellum of rat pretreated with compound nisoxetine; n=3; type: functional, organism-based; conditions: tested as the 18F-labelled form; summary of the method: as §1
[6] = target: Sodium-dependent serotonin transporter (Rattus norvegicus) (UniProt P31652); test: Specific binding in rat hypothalamus at 120 min postinjection in vivo; type: functional, organism-based; conditions: tested as the 18F-labelled form
Chain of Sodium-dependent serotonin transporter (Rattus norvegicus) (P31652 whole entry): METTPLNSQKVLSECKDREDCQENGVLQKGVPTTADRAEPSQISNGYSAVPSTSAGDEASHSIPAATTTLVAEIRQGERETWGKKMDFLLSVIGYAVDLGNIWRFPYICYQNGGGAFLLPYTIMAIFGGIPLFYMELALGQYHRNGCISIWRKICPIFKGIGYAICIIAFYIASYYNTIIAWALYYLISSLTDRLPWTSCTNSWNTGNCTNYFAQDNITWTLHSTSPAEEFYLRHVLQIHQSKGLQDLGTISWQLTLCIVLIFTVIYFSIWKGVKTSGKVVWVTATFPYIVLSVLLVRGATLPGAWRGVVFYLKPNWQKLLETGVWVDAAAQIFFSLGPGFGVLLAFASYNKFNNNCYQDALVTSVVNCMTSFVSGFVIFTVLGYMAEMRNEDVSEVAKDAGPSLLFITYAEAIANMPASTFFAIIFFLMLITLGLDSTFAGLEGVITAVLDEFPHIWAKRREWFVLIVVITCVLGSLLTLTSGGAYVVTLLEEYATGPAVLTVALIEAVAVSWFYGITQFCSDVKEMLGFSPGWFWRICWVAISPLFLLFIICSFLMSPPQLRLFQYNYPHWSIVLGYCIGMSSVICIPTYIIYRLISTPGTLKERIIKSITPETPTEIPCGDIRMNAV
Summary of the method: (§2)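 Male Sprague-Dawley rats, n=3 per time point, received about 20 µCi of F-18 radioligand in saline iv by tail vein and were killed at 10–120 min. %ID/g was measured with decay and tail-residual correction. Hypothalamic specific binding = (%ID/g hypothalamus − %ID/g cerebellum)/%ID/g cerebellum; mean ± SD.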

Rattus norvegicus [7] = species: Rattus norvegicus; test: Regional uptake of [18F]AFA in thalamus of rat pretreated with compound GBR-12935; n=3; type: functional, organism-based; conditions: tested as the 18F-labelled form; summary of the method: as §1
Rattus norvegicus [8] = species: Rattus norvegicus; test: Regional uptake of [18F]AFA in blood of rat pretreated with compound nisoxetine; n=3; type: functional, organism-based; conditions: tested as the 18F-labelled form; summary of the method: as §1
Rattus norvegicus [9] = species: Rattus norvegicus; test: Regional uptake of [18F]-AFA in blood of rat pretreated with compound citalopram; n=3; type: functional, organism-based; conditions: tested as the 18F-labelled form; summary of the method: as §1
Rattus norvegicus [10] = species: Rattus norvegicus; test: Regional uptake of [18F]AFA in hippocampus of rat pretreated with compound 7e; n=3; type: functional, organism-based; conditions: tested as the 18F-labelled form
[11] = target: Sodium-dependent serotonin transporter (Rattus norvegicus) (UniProt P31652); test: Specific binding in rat hypothalamus at 90 min postinjection in vivo; type: functional, organism-based; conditions: tested as the 18F-labelled form; summary of the method: as §2
[12] = target: Sodium-dependent serotonin transporter (Homo sapiens, UniProt P31645); test: In vitro displacement of [3H]paroxetine from human serotonin transporter expressed in HEK293 cells; type: cell-based
Chain of Sodium-dependent serotonin transporter (P31645 whole entry): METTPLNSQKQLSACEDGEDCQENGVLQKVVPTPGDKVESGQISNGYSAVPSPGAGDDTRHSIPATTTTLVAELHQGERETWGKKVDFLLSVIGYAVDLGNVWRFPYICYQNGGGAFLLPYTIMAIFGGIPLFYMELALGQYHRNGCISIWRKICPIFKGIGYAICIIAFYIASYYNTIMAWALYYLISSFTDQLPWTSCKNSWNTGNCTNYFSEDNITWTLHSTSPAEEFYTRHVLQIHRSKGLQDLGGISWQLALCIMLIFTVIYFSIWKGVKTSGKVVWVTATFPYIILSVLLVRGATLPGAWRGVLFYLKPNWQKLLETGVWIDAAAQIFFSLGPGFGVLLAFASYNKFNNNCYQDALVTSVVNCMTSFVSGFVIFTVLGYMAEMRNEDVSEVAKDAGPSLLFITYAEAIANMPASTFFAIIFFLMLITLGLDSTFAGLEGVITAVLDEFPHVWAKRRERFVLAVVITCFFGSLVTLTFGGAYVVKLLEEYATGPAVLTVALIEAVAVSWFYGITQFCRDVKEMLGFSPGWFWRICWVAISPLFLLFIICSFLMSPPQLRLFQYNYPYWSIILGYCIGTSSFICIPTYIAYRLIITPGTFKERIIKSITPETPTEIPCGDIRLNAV

Rattus norvegicus [13] = species: Rattus norvegicus; test: Regional uptake of [18F]AFA in frontal cortex of rat pretreated with compound GBR-12935; n=3; type: functional, organism-based; conditions: tested as the 18F-labelled form; summary of the method: as §1
Rattus norvegicus [14] = species: Rattus norvegicus; test: Regional uptake of [18F]AFA in frontal cortex of rat pretreated with compound nisoxetine; n=3; type: functional, organism-based; conditions: tested as the 18F-labelled form; summary of the method: as §1
[15] = target: Sodium-dependent serotonin transporter (Rattus norvegicus) (UniProt P31652); test: Specific binding of [18F]AFA in rat hypothalamus after nisoxetine treatment; n=3; type: functional, tissue-based; conditions: tested as the 18F-labelled form
Summary of the method: (§3)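 Rats, three per group, were pretreated iv with blocker at 2 mg/kg in saline, or with saline as control, 10–15 min before tail-vein F-18 radioligand (about 20 µCi). Killed at 60 min and regional %ID/g determined. Specific binding = (region activity − cerebellum activity)/cerebellum activity; mean ± SD.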

Rattus norvegicus [16] = species: Rattus norvegicus; test: Regional uptake of [18F]AFA in hippocampus of rat pretreated with compound GBR-12935; n=3; type: functional, organism-based; conditions: tested as the 18F-labelled form; summary of the method: as §1
Rattus norvegicus [17] = species: Rattus norvegicus; test: Regional uptake of [18F]AFA in hypothalamus of rat pretreated with compound GBR-12935; n=3; type: functional, organism-based; conditions: tested as the 18F-labelled form; summary of the method: as §1
[18] = target: Sodium-dependent serotonin transporter (Rattus norvegicus) (UniProt P31652); test: Specific binding of [18F]AFA in rat thalamus after GBR-12935 treatment; n=3; type: functional, tissue-based; conditions: tested as the 18F-labelled form; summary of the method: as §3
[19] = target: Sodium-dependent serotonin transporter (Rattus norvegicus) (UniProt P31652); test: Specific binding of [18F]AFA in rat hypothalamus after GBR-12935 treatment; n=3; type: functional, tissue-based; conditions: tested as the 18F-labelled form; summary of the method: as §3
Rattus norvegicus [20] = species: Rattus norvegicus; test: Regional uptake of [18F]AFA in thalamus of rat pretreated with compound nisoxetine; n=3; type: functional, organism-based; conditions: tested as the 18F-labelled form; summary of the method: as §1
[21] = target: Sodium-dependent serotonin transporter (Rattus norvegicus) (UniProt P31652); test: Specific binding of [18F]AFA in rat frontal cortex after GBR-12935 treatment; n=3; type: functional, tissue-based; conditions: tested as the 18F-labelled form; summary of the method: as §3
Rattus norvegicus [22] = species: Rattus norvegicus; test: Regional uptake of [18F]AFA in frontal cortex of rat pretreated with compound 7e; n=3; type: functional, organism-based; conditions: tested as the 18F-labelled form
Rattus norvegicus [23] = species: Rattus norvegicus; test: Regional uptake of [18F]-AFA in blood of rat pretreated with compound GBR-12935; n=3; type: functional, organism-based; conditions: tested as the 18F-labelled form; summary of the method: as §1
[24] = target: Sodium-dependent serotonin transporter (Rattus norvegicus) (UniProt P31652); test: Specific binding of [18F]AFA in rat hippocampus after GBR-12935 treatment; n=3; type: functional, tissue-based; conditions: tested as the 18F-labelled form; summary of the method: as §3
Rattus norvegicus [25] = species: Rattus norvegicus; test: Regional uptake of [18F]AFA in cerebellum of rat pretreated with compound citalopram; n=3; type: functional, organism-based; conditions: tested as the 18F-labelled form; summary of the method: as §1

- Specific binding (dimensionless ratio) [6]: 4.5
- Specific binding (dimensionless ratio) [11]: 4.36
- Ki [12]: 1.83 nM
- Specific binding [15]: 4 %ID/g
- Specific binding [18]: 3.38 %ID/g
- Specific binding [19]: 3.85 %ID/g
- Specific binding [21]: 1.98 %ID/g
- Specific binding [24]: 2.18 %ID/g
SMILES: CN(C)Cc1ccccc1Sc1ccc(CCF)cc1N
- Uptake (Rattus norvegicus [1]): 0.06 %ID/g
- Uptake (Rattus norvegicus [2]): 0.07 %ID/g
- Uptake (Rattus norvegicus [3]): 0.14 %ID/g
- Uptake (Rattus norvegicus [4]): 0.11 %ID/g
- Uptake (Rattus norvegicus [5]): 0.07 %ID/g
- Uptake (Rattus norvegicus [7]): 0.25 %ID/g
- Uptake (Rattus norvegicus [8]): 0.06 %ID/g
- Uptake (Rattus norvegicus [9]): 0.08 %ID/g
- Uptake (Rattus norvegicus [10]): 0.11 %ID/g
- Uptake (Rattus norvegicus [13]): 0.17 %ID/g
- Uptake (Rattus norvegicus [14]): 0.19 %ID/g
- Uptake (Rattus norvegicus [16]): 0.18 %ID/g
- Uptake (Rattus norvegicus [17]): 0.32 %ID/g
- Uptake (Rattus norvegicus [20]): 0.29 %ID/g
- Uptake (Rattus norvegicus [22]): 0.1 %ID/g
- Uptake (Rattus norvegicus [23]): 0.06 %ID/g
- Uptake (Rattus norvegicus [25]): 0.06 %ID/g
